Assay outcomes from PubChem BioAssay.
hERG protect: shields human hERG channel from block by proarrhythmic agents; CHO-hERG, FluxOR thallium flux, dofetilide IC70 present; hit rate 0.51% among 310,000; AID 1511; activation (rescue from dofetilide block), less the hit threshold, % at 10 µM; Q12809;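 active = activation above the mean of controls blocked by dofetilide plus 5 SD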;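 note: thallium influx through hERG after potassium depolarization seen as dye fluorescence rise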
KCNQ1 pot: potentiates or activates the human KCNQ1 potassium channel. CHO-K1 KCNQ1, thallium flux FluxOR fluorescence; stronger effect = higher value. hit rate 0.35% among 310,000. B-score at 10 µM. AID 2648;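 active = fluorescence ratio B-score, a plate-corrected score, at least three library SD, with initial intensity B-score within 5 SD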
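Test system: CHO-K1 cells stably expressing KCNQ1 / Medium: assay buffer / Also added: depolarizing K+/Tl+ stimulus, K2SO4 and Tl2SO4 each 12.5 mM in 5x stock / Incubation: 90 min dye loading and 20 min compound exposure, both at room temperature / Signal: thallium influx via FluxOR fluorescence, kinetic imaging / Evaluation: B score of baseline-normalized fluorescence ratio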
KCNK3 block: human KCNK3 channel inhibition, primary screen; O14649; AID 602410; hit rate 0.84% among 340,000; B-score at 10 µM; CHO-KCNK3 thallium flux, FluxOR fluorescence; stronger effect = lower value;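 active = B-score under library mean minus 4 SD, starting fluorescence ratio at most library mean plus 5 SD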;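 note: more negative B-score means stronger inhibition of thallium flux through KCNK3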
KCNQ1 inh: inhibitors of human KCNQ1 potassium channel; B-score at 10 µM; hit rate 1.3% among 310,000; CHO-K1 KCNQ1, FluxOR thallium flux fluorescence; stronger effect = higher value; P51787;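 active = compounds whose thallium flux B-score, printed positive for inhibition, exceeds three library SD while starting fluorescence stays within three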;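 note: channel opened by potassium depolarization with thallium stimulus after 20 min compound exposure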
Kir21 inh: Kir2.1 (mouse) channel inhibition. B-score at 10 µM. hit rate 0.85% among 310,000. P35561. AID 1672. HEK293-Kir2.1, FluxOR thallium flux fluorescence; stronger effect = lower value;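 active = fluorescence ratio B-score at or below minus 3 SD of library scores, with starting-brightness B-score within 2 SD, cut at about -4.2 in these data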;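 note: channel flux triggered by added potassium and thallium sulfate stimulus; B-score of peak minus minimum fluorescence over baseline after thallium stimulus; more negative B-score means stronger Kir2.1 block with less thallium influx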
Target sequence (P35561 whole entry, looked up): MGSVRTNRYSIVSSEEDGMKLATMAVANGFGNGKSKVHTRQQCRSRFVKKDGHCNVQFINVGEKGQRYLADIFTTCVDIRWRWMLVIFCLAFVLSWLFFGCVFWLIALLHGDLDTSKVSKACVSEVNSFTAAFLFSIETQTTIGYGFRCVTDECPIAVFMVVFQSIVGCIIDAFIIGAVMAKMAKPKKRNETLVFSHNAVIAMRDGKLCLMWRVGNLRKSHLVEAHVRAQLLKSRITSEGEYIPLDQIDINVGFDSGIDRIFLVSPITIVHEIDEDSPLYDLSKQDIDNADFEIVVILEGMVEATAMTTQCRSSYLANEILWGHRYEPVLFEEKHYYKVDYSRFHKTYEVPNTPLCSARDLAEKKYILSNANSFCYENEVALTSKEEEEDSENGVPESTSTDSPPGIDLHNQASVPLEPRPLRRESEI
KCNK9 block: blocks the human KCNK9 two-pore domain potassium channel | Q9NPC2 | hit rate 1.2% among 310,000 | B-score at 10 µM | AID 488922 | HEK293 KCNK9, FluxOR thallium flux fluorescence; stronger effect = lower value;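 active = ratio B-score over 3 SD below the library mean, with starting fluorescence within 5 SD of its mean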;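 note: negative B-score means less thallium flux so channel inhibition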
KCNK3 inh conf: confirmation of human KCNK3 two-pore domain potassium channel inhibitors | CHO-KCNK3 thallium flux, FluxOR fluorescence; 0% buffer, 100% carvedilol maximal block | AID 651638 | hit rate 99% among 2,400 | shares compounds with KCNK3 block | ratio percent of control, % at 10 µM;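 active = ratio percent of control, averaged over triplicates, above buffer control mean plus 5 SD, cut at about 64% in these data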;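 note: ratio is the fluorescence rise from min to max over baseline after thallium stimulus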
KCNK3 noninduced: activity in cells without induced KCNK3 expression; shares compounds with KCNK3 block; non-induced KCNK3 parental cells, FluxOR thallium flux; stronger effect = lower value; hit rate 40% among 2,400; thallium flux ratio (lower = more inhibition) at 10 µM;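 active = thallium flux ratio, averaged over three wells, more than 5 SD below the buffer control mean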;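 note: host cells are CHO cells without KCNK3 induction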
Numbers stand for hits. Compounds with a hit are over-represented: about 3.7% of the library has one in this group of screens.

What do the screens show for `N#Cc1c(N)nc(SCC(=O)OCc2ccccc2)c(C#N)c1-c1ccco1`?
hERG protect: inactive; KCNQ1 pot: inactive; KCNK3 block: -11; KCNQ1 inh: inactive; Kir21 inh: inactive; KCNK9 block: inactive; KCNK3 inh conf: 87; KCNK3 noninduced: inactive

Results for Cc1nn(C(C)(C)C)c(OC(=O)C2CCCC2)c1S(=O)(=O)c1ccccc1 ?
hERG protect: inactive; KCNQ1 pot: inactive; KCNK3 block: -9.86; KCNQ1 inh: inactive; Kir21 inh: inactive; KCNK9 block: inactive; KCNK3 inh conf: 90.3; KCNK3 noninduced: inactive

How did CCCN(C(=O)COC(=O)CSc1ccc([N+](=O)[O-])cc1)C1CCS(=O)(=O)C1 (stereo not drawn) do in these assays?
KCNK3 block: inactive

How did COc1ccc2[nH]c(=O)c(CN(CC3CCCO3)S(=O)(=O)c3ccccc3F)cc2c1 (stereo not drawn) do in these assays?
hERG protect: inactive; KCNQ1 pot: inactive; KCNK3 block: inactive; KCNQ1 inh: inactive; Kir21 inh: inactive; KCNK9 block: inactive

Results for COn1c(=O)c(-c2cccs2)[n+]([O-])c2ccccc21 ?
hERG protect: inactive; KCNQ1 pot: inactive; KCNK3 block: -10.4; KCNQ1 inh: inactive; Kir21 inh: inactive; KCNK9 block: inactive; KCNK3 inh conf: 87.0; KCNK3 noninduced: 0.109

What do the screens show for `Cc1cccc(C(=O)O/N=C(\c2ccccc2)c2cccnc2)c1`?
hERG protect: inactive; KCNQ1 pot: inactive; KCNK3 block: -8.89; KCNQ1 inh: inactive; Kir21 inh: inactive; KCNK9 block: inactive; KCNK3 inh conf: 102.3; KCNK3 noninduced: inactive

What do the screens show for `Cc1ccc(C)c(OCC(=O)Nc2ccccc2N2CCCC2)c1`?
hERG protect: inactive; KCNQ1 pot: inactive; KCNK3 block: -10.3; KCNQ1 inh: inactive; Kir21 inh: inactive; KCNK9 block: inactive; KCNK3 inh conf: 104.0; KCNK3 noninduced: inactive

Results for COc1cc(OC)cc(C(=O)N2CCCC(Nc3ccc(F)cc3)C2)c1 (stereo not drawn) ?
hERG protect: inactive; KCNQ1 pot: inactive; KCNK3 block: inactive; KCNQ1 inh: inactive; Kir21 inh: inactive; KCNK9 block: inactive

Results for CCN(CC)c1nc2ccccc2nc1C(C#N)C(=O)NCCc1ccccc1 (stereo not drawn) ?
hERG protect: inactive; KCNQ1 pot: inactive; KCNK3 block: inactive; KCNQ1 inh: inactive; Kir21 inh: inactive; KCNK9 block: inactive

How did COc1ccc(CCNc2cc(C)nc3c(-c4ccccc4)cnn23)cc1OC do in these assays?
hERG protect: inactive; KCNQ1 pot: inactive; KCNK3 block: inactive; KCNQ1 inh: inactive; Kir21 inh: inactive; KCNK9 block: inactive

Results for COC(=O)C1=C(C)N=C2SC(C)C(=O)N2C1c1ccc(C(=O)OC)cc1 (stereo not drawn) ?
hERG protect: inactive; KCNQ1 pot: inactive; KCNK3 block: -8.71; KCNQ1 inh: inactive; Kir21 inh: inactive; KCNK9 block: inactive; KCNK3 inh conf: 105.7; KCNK3 noninduced: inactive

What do the screens show for `O=C(c1cccs1)c1cn(CC(=O)N2CCc3ccccc3C2)c2ccccc12`?
hERG protect: inactive; KCNQ1 pot: inactive; KCNK3 block: -11; KCNQ1 inh: inactive; Kir21 inh: inactive; KCNK9 block: inactive; KCNK3 inh conf: 80; KCNK3 noninduced: inactive

What do the screens show for `O=S(=O)(c1cccc(COc2ccc(Cl)cc2Cl)c1)N1CCOCC1`?
hERG protect: inactive; KCNQ1 pot: inactive; KCNK3 block: -9.89; KCNQ1 inh: inactive; Kir21 inh: inactive; KCNK9 block: inactive; KCNK3 inh conf: 122.3; KCNK3 noninduced: 0.157

How did CC(C)n1nnc(-c2ccc(OCc3ccccc3F)cc2)n1 do in these assays?
hERG protect: inactive; KCNQ1 pot: inactive; KCNK3 block: -9.13; KCNQ1 inh: inactive; Kir21 inh: inactive; KCNK9 block: -7.93; KCNK3 inh conf: 99.3; KCNK3 noninduced: inactive

What do the screens show for `C[C@@]12C(=O)NCC(=O)N1[C@@H]1c3cc(Br)ccc3OC[C@@H]1[C@@H]2c1ccccc1`?
KCNK3 block: inactive

Results for COc1ccc(N(Cc2cc3cc(OC)ccc3[nH]c2=O)S(=O)(=O)c2ccc(NC(C)=O)cc2)cc1 ?
hERG protect: inactive; KCNQ1 pot: inactive; KCNK3 block: inactive; KCNQ1 inh: inactive; Kir21 inh: inactive; KCNK9 block: inactive

How did CC(NS(=O)(=O)c1ccccc1)C(c1cccs1)N1CCN(c2ccccc2)CC1 (stereo not drawn) do in these assays?
hERG protect: inactive; KCNQ1 pot: inactive; KCNK3 block: inactive; KCNQ1 inh: inactive; Kir21 inh: inactive; KCNK9 block: inactive

What do the screens show for `CN(C)Cc1c(O)ccc2[nH]cnc12`?
hERG protect: inactive; KCNQ1 pot: inactive; KCNK3 block: -10.3; KCNQ1 inh: inactive; Kir21 inh: inactive; KCNK9 block: inactive; KCNK3 inh conf: 79.7; KCNK3 noninduced: inactive

What do the screens show for `Cc1ccccc1C(=O)NCC(=O)NNC(=O)c1cccc(Cl)c1`?
KCNK3 block: inactive

How did COc1ccccc1/C=C1\SC(=S)N(N2C(=O)CCCC2=O)C1=O do in these assays?
hERG protect: inactive; KCNQ1 pot: inactive; KCNK3 block: -9.35; KCNQ1 inh: inactive; Kir21 inh: inactive; KCNK9 block: inactive; KCNK3 inh conf: 105.3; KCNK3 noninduced: inactive

Results for CCOc1cc(/C=C2\C(=O)N(Cc3ccco3)C(C)=C2C(=O)OC)ccc1O ?
hERG protect: inactive; KCNQ1 pot: inactive; KCNK3 block: -9.5; KCNQ1 inh: inactive; Kir21 inh: inactive; KCNK9 block: inactive; KCNK3 inh conf: 71; KCNK3 noninduced: inactive

Results for Cc1cccc(NC(=O)COc2ccc(-c3nn(C)c(=O)c4ccccc34)cc2)c1 ?
hERG protect: inactive; KCNQ1 pot: inactive; KCNK3 block: -11.8; KCNQ1 inh: 6; Kir21 inh: inactive; KCNK9 block: inactive; KCNK3 inh conf: 100.3; KCNK3 noninduced: inactive

What do the screens show for `Cc1ccc(OCC(=O)Nc2ccccc2N2CCCC2)c(C)c1`?
hERG protect: inactive; KCNQ1 pot: inactive; KCNK3 block: inactive; KCNQ1 inh: inactive; Kir21 inh: inactive; KCNK9 block: inactive

What do the screens show for `CCCCc1nn(-c2cc(Cl)ccc2OC)c2c1C(=O)CC(C)(C)C2`?
hERG protect: inactive; KCNQ1 pot: inactive; KCNK3 block: -10.1; KCNQ1 inh: inactive; Kir21 inh: inactive; KCNK9 block: inactive; KCNK3 inh conf: 92.3; KCNK3 noninduced: inactive

What do the screens show for `O=S(=O)(Nc1cccc2c1CCCC2)c1ccc(Cl)cc1`?
hERG protect: inactive; KCNQ1 pot: inactive; KCNK3 block: inactive; KCNQ1 inh: inactive; Kir21 inh: inactive; KCNK9 block: inactive
